Results reported in ChEMBL document CHEMBL1144343 (J Med Chem, 2005).
Where a SMILES comes first, the peptide text is derived from it. [ ]: non-standard residue; d: D form. Phe(4-NH2) = Nc1ccc(C[C@H](N)C(=O)O)cc1

Columns and labels:
[1] = biological target: T1, Angiotensin II receptor (AT-1) type-1 (Rattus norvegicus, UniProt P29089+P25095); assay: Displacement of [125I]-Ang II from angiotensin II receptor type 1 in rat liver membranes; assay type: cell membranes, Membrane
T1 sequence (P29089 whole entry): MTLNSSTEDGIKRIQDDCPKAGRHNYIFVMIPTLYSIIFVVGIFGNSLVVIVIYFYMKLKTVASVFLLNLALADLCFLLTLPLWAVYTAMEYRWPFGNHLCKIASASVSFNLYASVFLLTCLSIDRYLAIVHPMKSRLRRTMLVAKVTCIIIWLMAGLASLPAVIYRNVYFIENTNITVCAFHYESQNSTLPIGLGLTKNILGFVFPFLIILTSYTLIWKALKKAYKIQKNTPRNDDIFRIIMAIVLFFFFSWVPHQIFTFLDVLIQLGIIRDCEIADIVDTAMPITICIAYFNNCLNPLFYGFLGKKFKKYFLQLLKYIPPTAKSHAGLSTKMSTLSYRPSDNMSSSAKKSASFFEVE
T1 sequence (P25095 whole entry): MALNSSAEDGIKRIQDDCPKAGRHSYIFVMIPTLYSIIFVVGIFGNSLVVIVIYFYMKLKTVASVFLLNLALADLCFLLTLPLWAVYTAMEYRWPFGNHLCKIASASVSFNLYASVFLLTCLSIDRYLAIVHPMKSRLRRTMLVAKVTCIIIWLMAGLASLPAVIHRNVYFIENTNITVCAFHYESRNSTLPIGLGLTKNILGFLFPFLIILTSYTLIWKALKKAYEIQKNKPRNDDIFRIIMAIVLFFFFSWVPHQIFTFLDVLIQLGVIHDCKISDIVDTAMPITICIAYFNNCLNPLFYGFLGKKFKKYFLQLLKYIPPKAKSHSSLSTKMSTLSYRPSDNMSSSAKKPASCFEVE

NG108-15 = assay: Effect on neurite outgrowth in NG108-15 cells after treatment for 3 days (control 2.26%)
[2] = biological target: T2, Type-2 angiotensin II receptor (Homo sapiens) (UniProt P50052); assay: Effect on [3H]thymidine incorporation into PC12 cells expressing AT2 receptors at 1.0 uM; conditions: PC-12
T2 sequence (whole entry): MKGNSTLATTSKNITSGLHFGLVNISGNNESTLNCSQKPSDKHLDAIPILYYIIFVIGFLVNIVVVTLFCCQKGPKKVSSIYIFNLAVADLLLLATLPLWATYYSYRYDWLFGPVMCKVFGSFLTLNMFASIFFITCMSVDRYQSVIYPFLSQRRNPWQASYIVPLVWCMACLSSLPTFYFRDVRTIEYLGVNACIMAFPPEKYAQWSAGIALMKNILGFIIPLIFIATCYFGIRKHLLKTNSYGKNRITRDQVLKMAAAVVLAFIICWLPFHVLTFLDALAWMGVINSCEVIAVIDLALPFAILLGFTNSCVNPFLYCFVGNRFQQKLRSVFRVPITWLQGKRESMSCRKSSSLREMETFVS

[3] = biological target: T3, Type-2 angiotensin II receptor (Homo sapiens, UniProt P50052); assay: Displacement of [125I]-Ang II from angiotensin II receptor type 2 in pig uterus myometrium; parameters: species or system Sus scrofa; conditions: target entry is the homologue from another species
T3 sequence (P50052 whole entry): T2 sequence (whole entry)
Method in brief: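 Porcine uterine myometrial membranes (10 mg tissue equivalent) with 1 µM losartan to block AT1. Tris-HCl pH 7.4 buffer with NaCl, MgCl2, EDTA, 0.2% BSA and peptidase inhibitors. Filtration, γ-counting; nonspecific binding with 1 µM Ang II.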

| SMILES | Ki [1] [µM] | Activity (Counts/minute) [2] | Ki [3] [µM] | Activity (NG108-15) [%] |
| --- | --- | --- | --- | --- |
| CC[C@H](C)[C@H](NC(=O)[C@H](Cc1ccc(O)cc1)NC(=O)[C@@H](NC(=O)[C@H](CCCN=C(N)N)NC(=O)[C@@H](N)CC(=O)O)C(C)C)C(=O)N[C@@H](Cc1ccc(N)cc1)C(=O)N1CCC[C@H]1C(=O)N[C@@H](Cc1ccccc1)C(=O)O (H-DRVYI[Phe(4-NH2)]PF-OH) | > 10 |  |  |  |
| CC[C@@H](C)[C@@H](C(=O)N[C@@H](Cc1c[nH]cn1)C(=O)N1CCC[C@H]1C(=O)N[C@@H](Cc1ccccc1)C(=O)O)N1Cc2cccc(NC(=O)[C@@H](NC(=O)[C@H](CCCN=C(N)N)NC(=O)[C@@H](N)CC(=O)O)C(C)C)c2N[C@@H](Cc2ccc(O)cc2)C1=O | > 10 |  |  |  |
| CC[C@@H](C)[C@@H](C(=O)N[C@@H](Cc1c[nH]cn1)C(=O)N1CCC[C@H]1C(=O)N[C@@H](Cc1ccccc1)C(=O)O)N1Cc2cccc(NC(=O)[C@H](CCCN=C(N)N)NC(=O)[C@@H](N)CC(=O)O)c2N[C@@H](Cc2ccc(O)cc2)C1=O | > 10 |  |  |  |
| NC(N)=NCCC[C@H](NC(=O)[C@@H](N)CC(=O)O)C(=O)Nc1ccc2c(c1)CN(CC(=O)N[C@@H](Cc1c[nH]cn1)C(=O)N1CCC[C@H]1C(=O)N[C@@H](Cc1ccccc1)C(=O)O)C(=O)[C@H](Cc1ccc(O)cc1)N2 | > 10 |  |  |  |
| Cc1cc(Cn2cnc3c2C[C@@H](C(=O)O)N(C(=O)C(c2ccccc2)c2ccccc2)C3)ccc1N(C)C |  | 68700 |  |  |

Continued, in another order:

| Ki [1] [µM] | Activity (Counts/minute) [2] | Ki [3] [µM] | SMILES | Activity (NG108-15) [%] |
| --- | --- | --- | --- | --- |
| > 10 |  |  | C[C@H](NC(=O)[C@@H](N)CC(=O)O)C(=O)Nc1cccc2c1N[C@@H](Cc1ccc(O)cc1)C(=O)N(CC(=O)N[C@@H](Cc1c[nH]cn1)C(=O)N1CCC[C@H]1C(=O)N[C@@H](Cc1ccccc1)C(=O)O)C2 |  |
| > 10 |  |  | CC(C)[C@H](NC(=O)[C@H](CCCN=C(N)N)NC(=O)[C@@H](N)CC(=O)O)C(=O)Nc1cccc2c1N[C@@H](Cc1ccc(O)cc1)C(=O)N(CC(=O)N[C@@H](Cc1c[nH]cn1)C(=O)N1CCC[C@H]1C(=O)N[C@@H](Cc1ccccc1)C(=O)O)C2 | 9.88 |
| > 10 |  |  | CC(C)[C@H](NC(=O)[C@H](C)NC(=O)[C@@H](N)CC(=O)O)C(=O)Nc1cccc2c1N[C@@H](Cc1ccc(O)cc1)C(=O)N(CC(=O)N[C@@H](Cc1c[nH]cn1)C(=O)N1CCC[C@H]1C(=O)N[C@@H](Cc1ccccc1)C(=O)O)C2 |  |
| > 10 |  |  | NC(N)=NCCC[C@H](NC(=O)[C@@H](N)CC(=O)O)C(=O)Nc1cccc2c1N[C@@H](Cc1ccc(O)cc1)C(=O)N(CC(=O)N[C@@H](Cc1c[nH]cn1)C(=O)N1CCC[C@H]1C(=O)N[C@@H](Cc1ccccc1)C(=O)O)C2 | 9.35 |
| > 10 | 45400 | 0.003 | CC(C)[C@H](NC(=O)[C@H](CCCN=C(N)N)NC(=O)[C@@H](N)CC(=O)O)C(=O)Nc1ccc2c(c1)CN(CC(=O)N[C@@H](Cc1c[nH]cn1)C(=O)N1CCC[C@H]1C(=O)N[C@@H](Cc1ccccc1)C(=O)O)C(=O)[C@H](Cc1ccc(O)cc1)N2 | 11.1 |
